The values that follow come from ChEMBL document CHEMBL3751702, “Comprehensive Analysis of Structure-Activity Relationships of α-Ketoheterocycles as sn-1-Diacylglycerol Lipase α Inhibitors” (J Med Chem, 2015).

The term IC50 denotes the point on the concentration scale where inhibition reaches its midpoint.

The target of this assay is T1, Diacylglycerol lipase-alpha (Homo sapiens, UniProt Q9Y4D2).
T1 sequence (Q9Y4D2 whole entry): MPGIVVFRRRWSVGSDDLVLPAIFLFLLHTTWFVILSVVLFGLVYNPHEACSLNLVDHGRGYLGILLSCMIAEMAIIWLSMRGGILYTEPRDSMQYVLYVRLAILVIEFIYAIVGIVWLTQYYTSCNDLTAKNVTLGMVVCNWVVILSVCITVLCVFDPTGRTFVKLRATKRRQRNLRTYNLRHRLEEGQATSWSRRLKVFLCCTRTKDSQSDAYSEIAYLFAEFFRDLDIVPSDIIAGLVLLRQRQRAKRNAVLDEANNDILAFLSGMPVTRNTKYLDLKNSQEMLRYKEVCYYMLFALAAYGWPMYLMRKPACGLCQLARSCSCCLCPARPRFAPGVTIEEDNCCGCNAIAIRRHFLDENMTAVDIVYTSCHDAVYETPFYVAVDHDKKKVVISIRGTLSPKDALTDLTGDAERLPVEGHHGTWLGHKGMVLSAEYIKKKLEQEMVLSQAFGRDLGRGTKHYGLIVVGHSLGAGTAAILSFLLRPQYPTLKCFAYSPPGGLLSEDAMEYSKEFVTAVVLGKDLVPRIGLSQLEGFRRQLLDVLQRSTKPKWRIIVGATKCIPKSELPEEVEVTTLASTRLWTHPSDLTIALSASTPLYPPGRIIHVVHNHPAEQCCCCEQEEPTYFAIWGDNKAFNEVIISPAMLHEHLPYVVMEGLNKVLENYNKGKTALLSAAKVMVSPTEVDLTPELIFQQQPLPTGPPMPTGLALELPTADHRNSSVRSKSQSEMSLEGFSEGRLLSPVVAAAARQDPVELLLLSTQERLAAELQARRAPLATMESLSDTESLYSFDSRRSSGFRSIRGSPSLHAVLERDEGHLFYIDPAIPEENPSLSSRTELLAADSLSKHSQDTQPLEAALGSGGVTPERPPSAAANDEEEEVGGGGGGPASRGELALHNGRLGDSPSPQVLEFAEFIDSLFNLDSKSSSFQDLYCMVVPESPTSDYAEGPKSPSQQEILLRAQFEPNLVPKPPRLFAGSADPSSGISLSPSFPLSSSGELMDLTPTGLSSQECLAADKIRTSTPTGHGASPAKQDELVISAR
Description: Inhibition of full-length human DAGLalpha expressed in HEK293T cell membranes using para-nitrophenylbutyrate by colorimetric assay. The format is cell-based, HEK-293T. In outline: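 Membranes from HEK293T cells transiently transfected with full-length human DAGL-α (pcDNA3.1; PEI transfection, harvested at 72 h), diluted to 0.05 μg/μL final protein in 50 mM HEPES pH 7.2. Screen at 10 μM in duplicate; dose response by 10-fold serial dilution.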
For `O=C(CCCCCCc1ccccc1)c1ncc(-c2ccccc2)o1`, the IC50 was above 10 µM. The compound `O=C(CCCCCCc1ccccc1)c1nnc(-c2ccccc2)o1` showed an IC50 above 10 µM. Under `O=C(CCCCCCc1ccccc1)c1nnc(-c2ccccn2)o1` stands above 10 µM. As for `O=C(CCCCCCCc1ccccc1)c1nc2ncccc2o1`, half-maximal inhibition (IC50) was put at 0.0468 µM. As for `O=C(CCCCCCc1ccccc1)c1nnc(-c2ccncc2)o1`, the figure is above 10 µM; as for `CCCCCCCCCCCCCCCC(=O)c1nc2ncccc2o1`, 0.0646 µM. `CCCCCCCCCCCCCC(=O)c1nc2ncccc2o1` had a concentration for half-maximal inhibition (IC50) of 0.0741 µM. Under `CCCCCCCCCC(=O)c1nc2ncccc2o1` stands 0.0741 µM; under `CCCCCC(=O)c1nc2ncccc2o1`, above 10 µM. As for `CC(=O)c1nc2ncccc2o1`, the figure is above 10 µM; as for `O=C(CCCCCCCCc1ccccc1)c1nc2ncccc2o1`, 0.00363 µM; as for `COc1ccc(-c2cnc(C(=O)CCCCCCc3ccccc3)o2)cc1`, above 10 µM. The compound `O=C(CCCCCCc1ccccc1)c1ncc(-c2ccc(C(=O)C(F)(F)F)cc2)o1` gave a concentration for half-maximal inhibition (IC50) above 10 µM.

In turn, `Cc1ccc(-c2cnc(C(=O)CCCCCCc3ccccc3)o2)nc1` had an IC50 above 10 µM. In turn, `O=C(CCCCCCc1ccccc1)c1ncc(-c2ccc(F)cc2)o1` gave an IC50 above 10 µM. In the case of `O=C(CCCCCCc1ccccc1)c1ncc(-c2ccccc2F)o1`, the 50% inhibitory concentration (IC50) was above 10 µM. As to `CCCCCCCC(=O)c1nc2ncccc2o1`, 0.631 µM corresponded to half-maximal inhibition (IC50). Take `CCCCCCCCCCCC(=O)c1nc2ncccc2o1`: the midpoint of inhibition, the IC50, lay at 0.0309 µM. Under `O=C(CCCc1ccccc1)c1nc2ncccc2o1` stands 2.24 µM. For `CCCCCCCC/C=C\CCCCCCCC(=O)c1nc2ncccc2o1`, 0.0263 µM corresponded to half-maximal inhibition (IC50). In turn, `O=C(CCCCCCc1ccccc1)c1nnc(-c2cccnc2)o1` gave an IC50 above 10 µM. Under `O=C(CCCCCCc1ccccc1)c1nc2ncccc2o1` stands 0.525 µM; under `O=C(CCCCCCc1ccccc1)c1ncc(-c2ccc(C(F)(F)F)cn2)o1`, above 10 µM. As for `C=CCCCCCCCC(=O)c1nc2ncccc2o1`, the figure is 0.55 µM. Under `O=C(CCc1ccccc1)c1nc2ncccc2o1` stands 18.2 µM; under `COc1ccc(-c2cnc(C(=O)CCCCCCc3ccccc3)o2)nc1`, above 10 µM; under `O=C(CCCCCCc1ccccc1)c1ncc(-c2cccc(F)c2)o1`, above 10 µM.

Regarding `CCCCC(=O)c1nc2ncccc2o1`, the concentration for half-maximal inhibition (IC50) was above 10 µM. As for `O=C(CCCCCCc1ccccc1)c1nnc(-c2ccco2)o1`, the figure is above 10 µM; as for `O=C(CCCCCCc1ccccc1)c1nc(-c2ccccn2)co1`, above 10 µM; as for `O=C(CCCCc1ccccc1)c1nc2ncccc2o1`, 0.204 µM. The compound `O=C(CCCCCCc1ccccc1)c1nc(-c2cccs2)no1` had an IC50 of 1.95 µM.

Compound `O=C(O)c1cccc(-c2noc(C(=O)CCCCCCc3ccccc3)n2)n1` gave an IC50 above 10 µM. As for `COC(=O)c1nc(C(=O)CCCCCCc2ccccc2)no1`, the figure is above 10 µM. As for `O=C(CCCCCCc1ccccc1)c1noc(-c2ccccn2)n1`, the figure is above 10 µM; as for `O=C(CCCCCCc1ccccc1)c1noc(-c2cccs2)n1`, above 10 µM.

For the compound `O=C(CCCCCCc1ccccc1)c1nc(-c2ccccn2)no1`, inhibition was half-maximal at 2.75 µM (IC50). Under `O=C(CCCCCCc1ccccc1)c1nc(-c2ccco2)no1` stands 0.933 µM. Under `N#Cc1cccc(-c2noc(C(=O)CCCCCCc3ccccc3)n2)n1` stands 1.05 µM; under `O=C(CCCCCCc1ccccc1)c1nc(-c2cccc(I)n2)no1`, above 10 µM; under `O=C(CCCCCCc1ccccc1)c1noc(-c2ccco2)n1`, above 10 µM. Regarding `COC(=O)c1cccc(-c2noc(C(=O)CCCCCCc3ccccc3)n2)n1`, the IC50 was above 10 µM. Compound `O=C(CCCCCCc1ccccc1)c1nc(-c2cccc(Cl)n2)no1` had a concentration for half-maximal inhibition (IC50) above 10 µM.

Compound `O=C(CCCCCCc1ccccc1)c1nc(-c2cccc(Br)n2)no1` showed an IC50 of 2.04 µM. `O=C(CCCCCCc1ccccc1)c1nc(-c2ccncc2)co1`: the concentration for half-maximal inhibition (IC50) is above 10 µM.
